Data published in ChEMBL document CHEMBL3826940, “Amphipathicity Determines Different Cytotoxic Mechanisms of Lysine- or Arginine-Rich Cationic Hydrophobic Peptides in Cancer Cells” (J Med Chem, 2016).
Calls of active or inactive are those of the source. The calls are words filed in the database; no cut-off is given here.

Columns and labels:
[1] = tested on: HeLa; assay: Cytotoxicity against human HeLa cells assessed as cell viability after 24 hrs by MTT assay; type: functional, cell-based
Summary of the method: (§1)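 MTT viability assay. Cells were seeded at 1 × 10^4 cells/well in complete medium and grown 24 h. Medium was replaced with fresh medium containing peptide over a concentration series and incubated 24 h. MTT (5 mg/mL) was added for 4 h, formazan was dissolved in DMSO, and A490 was read. IC50 was derived from mean ± SD of three independent experiments.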

[2] = tested on: HeLa; assay: Drug uptake in human HeLa cells at 5 uM after 15 mins using iridium dye labeled compound by confocal microscopic method; type: ADME, cell-based; conditions: 0.25 h
Summary of the method: (§2)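 Peptides were labelled at the N-terminal His with [Ir(ppy)2(H2O)2]OTf: 200 μM each, mixed 1:1 in PBS, 2 h at 37 °C in the dark. HeLa cells (1 × 10^5 per dish, grown 24 h) were exposed to 5 μM labelled peptide. Live-cell confocal images were taken at 0, 5 and 15 min (excitation 403 nm, emission 500–560 nm).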

[3] = tested on: MCF7; assay: Cytotoxicity against human MCF7 cells assessed as cell viability after 24 hrs by MTT assay; type: functional, cell-based; summary of the method: as §1
[4] = tested on: A549; assay: Cytotoxicity against human A549 cells assessed as cell viability after 24 hrs by MTT assay; type: functional, cell-based; summary of the method: as §1
[5] = Cytotoxicity against HLF assessed as cell viability after 24 hrs by MTT assay; parameters: species or system Homo sapiens; summary of the method: as §1
[6] = Cytotoxicity against human 293T cells assessed as cell viability after 24 hrs by MTT assay; type: cell-based, HEK-293T; summary of the method: as §1
[7] = tested on: HUVEC; assay: Cytotoxicity against HUVEC assessed as cell viability after 24 hrs by MTT assay; type: cell-based, Homo sapiens; summary of the method: as §1
[8] = Hemolytic activity in mouse RBC at 0.39 to 50 uM after 1 hr; type: ADME, cell-based; conditions: erythrocyte
Summary of the method: (§3)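 Heparinized fresh mouse blood: RBCs were washed three times in 0.9% saline and diluted to 4.0 × 10^8 cells/mL. Peptides at various concentrations were incubated with the RBCs 1 h at 37 °C. After centrifugation at 1000 rpm for 10 min, supernatant absorbance was read at 540 nm, with 1% Triton X-100 set as 100% hemolysis.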

[9] = tested on: HeLa; assay: Induction of shrinkage of human HeLa cells at 5 uM after 30 mins by microscopic method; type: functional, cell-based
Summary of the method: (§4)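 HeLa cells were co-incubated with 5 μM peptide for 30 min. Morphology was then examined under the microscope.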

[10] = tested on: HeLa; assay: Induction of appearance of rounded human HeLa cells at 5 uM after 30 mins by microscopic method; type: functional, cell-based; summary of the method: as §4
[11] = tested on: HeLa; assay: Induction of morphological changes in human HeLa cells at 5 uM after 30 mins by microscopic method; type: functional, cell-based; summary of the method: as §4
[12] = tested on: HeLa; assay: Cytotoxicity against human HeLa cells assessed as cell mortality at 5 uM after 5 mins by Hoechst 33342/propidium iodide staining-based assay; type: functional
Summary of the method: (§5)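 HeLa cells treated with 5 μM peptide were co-stained with Hoechst 33342 (stains all nuclei) and propidium iodide (stains only membrane-compromised cells). Fluorescence imaging was done at time points up to 30 min.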

[13] = tested on: HeLa; assay: Cytotoxicity against human HeLa cells assessed as cell mortality at 5 uM after 30 mins by Hoechst 33342/propidium iodide staining-based assay; type: functional; summary of the method: as §5
[14] = tested on: HeLa; assay: Cytotoxicity against human HeLa cells assessed as cell mortality at 5 uM after 5 mins by MTT assay; type: functional, cell-based
[15] = tested on: HeLa; assay: Cytotoxicity against human HeLa cells assessed as cell mortality at 5 uM after 6 hrs by MTT assay; type: functional, cell-based
[16] = Drug uptake in cytoplasm of human HeLa cells at 5 uM after 2 to 30 mins using iridium dye labeled compound by confocal microscopic method; type: ADME, cell-based; summary of the method: as §2
[17] = tested on: HeLa; assay: Induction of apoptosis in human HeLa cells assessed as viable cells at 5 uM after 15 mins by annexin V/FITC staining-based flow cytometric method (reference value: 99.8%); type: functional; conditions: 0.25 h, read-out: Activity
Summary of the method: (§6)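 Cells were grown 24 h in 6-well plates, then exposed to 5 μM peptide for 15 min. They were collected, washed twice with PBS, and stained with annexin V-FITC plus PI for 20 min at room temperature in the dark before flow cytometry.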

[18] = tested on: HeLa; assay: Induction of apoptosis in human HeLa cells assessed as early apoptotic cells at 5 uM after 15 mins by annexin V/FITC staining-based flow cytometric method (reference value: 0.1%); type: functional; summary of the method: as §6
[19] = tested on: HeLa; assay: Induction of apoptosis in human HeLa cells assessed as late apoptotic cells at 5 uM after 15 mins by annexin V/FITC staining-based flow cytometric method relative to control; type: functional; summary of the method: as §6
[20] = tested on: HeLa; assay: Induction of apoptosis in human HeLa cells assessed as necrotic cells at 5 uM after 15 mins by annexin V/FITC staining-based flow cytometric method relative to control; type: functional; summary of the method: as §6
[21] = tested on: HeLa; assay: Induction of apoptosis in human HeLa cells assessed as caspase-3 activation at 5 uM after 5 mins by caspase-glo assay; type: functional, cell-based
Summary of the method: (§7)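 Cells in 96-well plates were exposed to 5 μM peptide for 5, 10, 15 or 30 min, or 1, 2, 3 or 4 h. Caspase-Glo 3/7 reagent was added, the plate shaken 30 s and incubated 2 h at room temperature, and luminescence was read.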

[22] = tested on: HeLa; assay: Induction of apoptosis in human HeLa cells assessed as caspase-3 activation at 5 uM after 1 to 4 hrs by caspase-glo assay; type: functional, cell-based; summary of the method: as §7
[23] = tested on: HeLa; assay: Induction of apoptosis in human HeLa cells assessed as caspase-3 cleavage at 5 uM after 5 mins by Western blot method; type: functional, cell-based
Summary of the method: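 HeLa cells (8 × 10^5 per 100 mm dish, grown 24 h) were exposed to 5 μM peptide for 5, 10 or 15 min. Lysates (with 1 mM PMSF) were run on 15% SDS-PAGE and blotted to PVDF. Blots were probed overnight at 4 °C with rabbit monoclonal anti-cleaved caspase-3, then HRP goat anti-rabbit, and detected by ECL with actin as loading control.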

[24] = tested on: HeLa; assay: Cytotoxicity against human HeLa cells assessed as lethality at 5 uM after 30 mins by MTT assay; type: functional
Summary of the method: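 HeLa cells were grown in DMEM with 10% FBS and seeded at 1 × 10^4 cells/well, then grown 24 h. Medium was replaced with fresh medium containing 5 μM peptide for 30 min. MTT was added for 4 h and formazan was dissolved in DMSO (10 min, 37 °C). Lethality was read as absorbance at 490 nm.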

[25] = tested on: HeLa; assay: Cytotoxicity against human HeLa cells assessed as lethality at 5 uM after 30 mins in presence of caspase-3 inhibitor Ac-DEVD-CHO by MTT assay; type: functional
Summary of the method: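 HeLa cells were seeded at 1 × 10^4 cells/well and grown 24 h. They were pretreated 30 min with 50 μM Ac-DEVD-CHO, then incubated with or without 5 μM peptide for 30 min. Survival was measured by MTT: 4 h with MTT, DMSO solubilisation, absorbance at 490 nm.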

[26] = tested on: HeLa; assay: Induction of reactive oxygen species generation in human HeLa cells at 5 uM after 30 mins by DCFH-DA staining-based fluorescence assay; type: functional, cell-based
Summary of the method: (§8)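 Cells in 96-well plates were loaded with DCFH-DA for 20 min at 37 °C, then treated with or without 5 μM peptide for 30 min. After a PBS wash, DCF fluorescence was read at 485/535 nm and expressed as fold change versus untreated cells.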

[27] = tested on: A549; assay: Induction of reactive oxygen species generation in human A549 cells at 5 uM after 30 mins by DCFH-DA staining-based fluorescence assay; type: functional, cell-based; summary of the method: as §8
[28] = tested on: MCF7; assay: Induction of reactive oxygen species generation in human MCF7 cells at 5 uM after 30 mins by DCFH-DA staining-based fluorescence assay; type: functional, cell-based; summary of the method: as §8
[29] = tested on: HUVEC; assay: Induction of reactive oxygen species generation in HUVEC at 5 uM after 30 mins by DCFH-DA staining-based fluorescence assay; type: cell-based; conditions: human, 0.5 h; summary of the method: as §8
[30] = Induction of reactive oxygen species generation in human 293T cells at 5 uM after 30 mins by DCFH-DA staining-based fluorescence assay; type: cell-based; conditions: hek-293t, 0.5 h; summary of the method: as §8
[31] = Induction of reactive oxygen species generation in HLF at 5 uM after 30 mins by DCFH-DA staining-based fluorescence assay; conditions: human, 0.5 h; summary of the method: as §8
[32] = tested on: MCF7; assay: Selectivity index, ratio of IC50 for HLF to IC50 for human MCF7 cells
[33] = tested on: HeLa; assay: Selectivity index, ratio of IC50 for HLF to IC50 for human HeLa cells
[34] = tested on: A549; assay: Selectivity index, ratio of IC50 for HLF to IC50 for human A549 cells
[35] = tested on: MCF7; assay: Selectivity index, ratio of IC50 for human 293T cells to IC50 for human MCF7 cells; type: functional
[36] = tested on: HeLa; assay: Selectivity index, ratio of IC50 for human 293T cells to IC50 for human HeLa cells; type: functional
[37] = tested on: A549; assay: Selectivity index, ratio of IC50 for human 293T cells to IC50 for human A549 cells; type: functional
[38] = tested on: MCF7; assay: Selectivity index, ratio of IC50 for HUVEC to IC50 for human MCF7 cells
[39] = tested on: HeLa; assay: Selectivity index, ratio of IC50 for HUVEC to IC50 for human HeLa cells
[40] = tested on: A549; assay: Selectivity index, ratio of IC50 for HUVEC to IC50 for human A549 cells
[41] = tested on: HeLa; assay: Cytotoxicity against human HeLa cells assessed as lethality at 5 uM at 0 degC after 30 mins by MTT assay; type: functional, cell-based
Summary of the method: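 HeLa cells were incubated with peptide over a range of concentrations at 0 or 37 °C for 30 min. Lethality was then measured by MTT, with A490 read after DMSO solubilization.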

[42] = Hemolytic activity in mouse RBC after 1 hr; type: ADME, cell-based, Erythrocyte; conditions: red blood cells; summary of the method: as §3

## CC(C)C[C@@H](NC(=O)[C@@H](CCCNC(=N)N)NC(=O)[C@@H](CC(C)C)NC(=O)[C@@H](CC(C)C)NC(=O)[C@@H](CCCNC(=N)N)NC(=O)[C@@H](CCCNC(=N)N)NC(=O)[C@@H](CC(C)C)NC(=O)[C@@H](CCCNC(=N)N)NC(=O)[C@@H](CC(C)C)NC(=O)[C@@H](CC(C)C)NC(=O)[C@@H](CCCNC(=N)N)NC(=O)[C@@H](CC(C)C)NC(=O)[C@@H](CC(C)C)NC(=O)[C@@H](CCCNC(=N)N)NC(=O)CNC(=O)CNC(=O)[C@H](N)Cc1cnc[nH]1)C(N)=O
[1]
  IC50: 4.1 µM
[2]
  Drug uptake: Active

## H-HGGKLLKLLKLKKLLKL-NH2
[1]
  IC50: 34.5 µM
[3]
  Activity: inactive
[4]
  Activity: inactive
[5]; human, hlf
  Activity: Non-toxic
[6]; human, hek-293t
  Activity: Non-toxic
[7]; human, huvec
  Activity: Non-toxic
[8]
  Activity: Non-toxic

## CC(C)C[C@H](NC(=O)[C@H](CCCNC(=N)N)NC(=O)[C@H](CC(C)C)NC(=O)[C@H](CC(C)C)NC(=O)[C@H](CCCNC(=N)N)NC(=O)[C@H](CCCNC(=N)N)NC(=O)[C@H](CC(C)C)NC(=O)[C@H](CCCNC(=N)N)NC(=O)[C@H](CC(C)C)NC(=O)[C@H](CC(C)C)NC(=O)[C@H](CCCNC(=N)N)NC(=O)[C@H](CC(C)C)NC(=O)[C@H](CC(C)C)NC(=O)[C@H](CCCNC(=N)N)NC(=O)CNC(=O)CNC(=O)[C@@H](N)Cc1cnc[nH]1)C(N)=O
[1]
  IC50: 4.2 µM
[9]
  Activity: Active
[10]
  Activity: Active
[11]
  Activity: inactive
[12]
  Activity: inactive
[13]
  Activity: Active
[14]
  Activity: inactive
[15]
  Activity: Active
[16]
  Drug uptake: Active
[17]
  viability at 5 µM: 46.3%
[18]
  Activity: 45.9%
[19]
  Activity: 7.7%
[20]
  Activity: 0.1%
[21]
  Activity: Active
[22]
  Activity: inactive
[23]
  Activity: Active
[24]
  Activity: 56%
[25]
  Activity: 20%
[3]; MCF7, 24 h
  IC50: 4.5 µM
[4]; A549, 24 h
  IC50: 4.8 µM
[5]; Homo sapiens, HLF
  IC50: 21.4 µM
[6]; Homo sapiens, HEK-293T
  IC50: 41.6 µM
[7]; Homo sapiens, HUVEC
  IC50: 19 µM
[26]
  Activity: Active
[27]
  Activity: Active
[28]
  Activity: Active
[29]
  Activity: Non-toxic
[30]
  Activity: Non-toxic
[31]
  Activity: Non-toxic
[32]
  Ratio IC50: 4
[33]
  Ratio IC50: 4
[34]
  Ratio IC50: 4
[35]
  Ratio IC50: 4
[36]
  Ratio IC50: 4
[37]
  Ratio IC50: 4
[38]
  Ratio IC50: 4
[39]
  Ratio IC50: 4
[40]
  Ratio IC50: 4
[41]
  Activity: inactive
[42]
  HC50 at 1 h: > 200 µM
